Assay results published in PMC7261373 (Journal of medicinal chemistry, 2019).
Values belong to the compound of their own block, whether it stands above or below them.

How the values were obtained:
ERα [1] = target: T1, ERα (Homo sapiens, UniProt P03372); assay: ER in-cell western; assay type: cell-based; settings: MCF7:WS8, 24 h treatment
T1 sequence (P03372 1-595): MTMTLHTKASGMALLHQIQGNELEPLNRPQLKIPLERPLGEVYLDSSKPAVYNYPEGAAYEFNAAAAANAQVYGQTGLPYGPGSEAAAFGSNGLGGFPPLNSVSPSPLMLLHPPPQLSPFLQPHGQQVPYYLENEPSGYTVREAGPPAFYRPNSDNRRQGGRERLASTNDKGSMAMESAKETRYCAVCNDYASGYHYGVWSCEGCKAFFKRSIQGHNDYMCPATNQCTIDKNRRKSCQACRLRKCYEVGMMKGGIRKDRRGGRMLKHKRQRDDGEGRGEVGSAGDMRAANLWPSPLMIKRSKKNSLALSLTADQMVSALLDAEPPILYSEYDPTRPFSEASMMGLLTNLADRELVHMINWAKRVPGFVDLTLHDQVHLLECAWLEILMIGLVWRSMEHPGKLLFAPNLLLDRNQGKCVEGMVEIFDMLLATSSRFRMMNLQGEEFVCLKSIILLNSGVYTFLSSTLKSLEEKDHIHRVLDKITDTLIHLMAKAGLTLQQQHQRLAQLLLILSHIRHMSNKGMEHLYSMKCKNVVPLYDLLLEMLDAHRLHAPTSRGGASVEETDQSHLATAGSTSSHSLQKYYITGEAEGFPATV
In short: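 MCF7:WS8 cells were stripped for 2 days (phenol red-free medium, stripped FBS), plated at 2.5 × 10^4 cells/well, grown 48 h, then treated 24 h. They were fixed and stained with anti-ERα (H10) by the in-cell western protocol. The IRDye 800CW signal was normalized to CellTag 700 stain.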

MCF7:5C cells = assay: DNA content assay, 2D growth inhibition of MCF7:5C cells; assay type: cell-based; settings: for growth inhibition, result in words: 2D culture
In short: (§1)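 Cells were seeded at 5000/well in 96-well plates and treated with 0.01% (v/v) DMSO vehicle or serially diluted test compound. MCF7:WS8 cells were estrogen-stripped for 2 days beforehand (phenol red-free RPMI-1640, stripped FBS) and read on day 5. MCF7:5C cells, kept in phenol red-free RPMI-1640 with charcoal:dextran-stripped FBS, were read on day 7. Lysis was at −80 °C overnight, then Hoechst 33258 fluorescence was measured in TNE buffer. Data were normalized to vehicle and no cells, from ≥3 biological and analytical replicates.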

ERE-luciferase = assay type: cell-based; settings: MCF7:WS8, in competition with 1 nM E2
In short: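 MCF7:WS8 cells were grown 3 days in phenol red-free RPMI-1640 with stripped FBS, plated at 1 × 10^5 cells/well, and held 24 h. They were then co-transfected for 6 h (Lipofectamine 2000, Opti-MEM) with pERE-luciferase (three Xenopus vitellogenin A2 EREs driving firefly luciferase) and pRL-TK Renilla. Cells were treated with test compound plus 1 nM E2 for 18 h before dual-luciferase readout.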

MCF7:WS8 cells = assay: DNA content assay, 2D growth inhibition of MCF7:WS8 cells; assay type: cell-based; settings: for growth inhibition, result in words: MCF7:WS8, 2D culture
In short: as §1

MCF7:TAM1 spheroids = assay: Spheroid growth assay; assay type: cell-based; settings: 10 nM, 14 days, ATP content
In short: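 MCF7:TAM1 cells, maintained in phenol red-free stripped RPMI-1640 containing 1 μM of the selecting antiestrogen, were plated at 1000–1500 cells/well in ultra-low-attachment round-bottom plates. Spheroids grew untreated for 1–3 days. Half the medium was then replaced with 2× treatment medium, and 1× treatment was repeated every 2–3 days over 14 days; vehicle was 0.01% DMSO. Viability was read by CellTiter-Glo 3D luminescence, normalized to vehicle (1.0) and background (0.0). Three biological and analytical replicates were run, analysed by one-way ANOVA versus vehicle.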

[2] = Preliminary PK screen, plasma and brain concentrations by LC-MS/MS; assay type: in vivo, C57BL/6 mice; settings: for concentration in the brain: 0.5 and 2 h, 100 mg/kg oral
ERα [3] = target: T1, ERα; assay: ER western assay with proteasomal inhibitor MG-132 in MCF7:WS8 cells; assay type: cell-based; settings: MCF7:WS8, 10 nM, MG-132 1 μM, western blot
[4] = system: T47D:WT, T47D:TYS (Y537S) and T47D:TDG (D538G) cells; assay: Spheroid growth assay; assay type: cell-based; settings: 10 nM, 11 days treatment
Full PK analysis of 37d = assay type: in vivo, CD-1 mice; settings: CD-1, mouse, plasma, po, 50 mg/kg
In short: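 Test compound was given orally at 50 mg/kg as a solution in water and 10% SBE-β-CD/PEG-400 (9:1 v/v). Plasma was sampled at 10 time points. Samples were diluted in 50% acetonitrile, with working standards serially diluted in 50% acetonitrile in water, and quantified by LC-MS/MS.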

SMILES: O=C(c1ccc(O)cc1)c1sc2cc(O)ccc2c1Oc1ccc(OCCN2CC(CF)C2)cc1 [30g, (3-(4-(2-(3-(Fluoromethyl)azetidin-1-yl)ethoxy)phenoxy)-6-hydroxybenzo[b]thiophen-2-yl)(4-hydroxyphenyl)methanone]
growth inhibition, result in words (MCF7:5C cells): lost efficacy

SMILES: Cc1ccccc1C(=O)c1sc2cc(O)ccc2c1Oc1ccc(OCCN2CC[C@@H](CF)C2)cc1 [30l, (R)-(3-(4-(2-(3-(Fluoromethyl)pyrrolidin-1-yl)ethoxy)phenoxy)-6-hydroxybenzo[b]thiophen-2-yl)(o-tolyl)methanone]
growth inhibition, result in words (MCF7:5C cells): superior potency and efficacy to 2
growth inhibition, result in words (MCF7:WS8 cells): superior potency and efficacy to 2

SMILES: Cc1cc(F)cc(C)c1C(=O)c1sc2cc(O)ccc2c1Oc1ccc(OCCN2CC(CF)C2)cc1 [30f, (4-Fluoro-2,6-dimethylphenyl)(3-(4-(2-(3-(fluoromethyl)azetidin-1-yl)ethoxy)phenoxy)-6-hydroxybenzo[b]thiophen-2-yl)-methanone]
inhibition of spheroid growth, in words (MCF7:TAM1 spheroids): greater efficacy
concentration in the brain [2]: 600 to 750 nM

SMILES: Cc1cc(F)cc(C)c1C(=O)c1sc2cc(O)ccc2c1Oc1ccc(OC2CN(CCCF)C2)cc1 [37d, (4-Fluoro-2,6-dimethylphenyl)(3-(4-((1-(3-fluoropropyl)azetidin-3-yl)oxy)phenoxy)-6-hydroxybenzo[b]thiophen-2-yl)methanone]
proteasome dependence of ERα degradation, in words (ERα [3]): coadministration of a proteasome inhibitor blocked the actions
efficacy in T47D spheroids, in words [4]: equally as effective as the SERDs, fulvestrant (2) and GDC-0927 (3b), and as the SERM 1b
inhibition of spheroid growth, in words (MCF7:TAM1 spheroids): greater efficacy
concentration in the brain [2]: exceeded 1 μM
half-life (Full PK analysis of 37d): 270 min

SMILES: Cc1cc(F)cc(C)c1C(=O)c1sc2cc(O)ccc2c1Oc1ccc(OCCN2CC[C@@H](CF)C2)cc1 [30m, (R)-(4-Fluoro-2,6-dimethylphenyl)(3-(4-(2-(3-(fluoromethyl)-pyrrolidin-1-yl)ethoxy)phenoxy)-6-hydroxybenzo[b]thiophen-2-yl)-methanone]
antagonism of ERE-luciferase induction by E2, potency in words (ERE-luciferase): lower potency

SMILES: O=C(c1ccc(OCCN2CCCCC2)cc1)c1c(-c2ccc(O)cc2)sc2cc(O)ccc12 [compound 6, raloxifene, reference compound]
growth inhibition, result in words (MCF7:5C cells): cross-resistant

Continued, in another order:

ERα degradation by ICW, result in words (ERα [1]): reduced efficacy
SMILES: Cc1ccccc1C(=O)c1sc2cc(O)ccc2c1Oc1ccc(OCCN2CCC2)cc1 [30a, (3-(4-(2-(Azetidin-1-yl)ethoxy)phenoxy)-6-hydroxybenzo[b]-thiophen-2-yl)(o-tolyl)methanone]
growth inhibition, result in words (MCF7:5C cells): significantly reduced efficacy

ERα degradation by ICW, result in words (ERα [1]): low efficacy
SMILES: Cc1cc(F)cc(C)c1C(=O)c1sc2cc(O)ccc2c1Oc1ccc(OC2CN(C3CC3)C2)cc1 [37f, (3-(4-((1-Cyclopropylazetidin-3-yl)oxy)phenoxy)-6-hydroxybenzo[b]thiophen-2-yl)(4-fluoro-2,6-dimethylphenyl)-methanone]
antagonism of ERE-luciferase induction by E2, potency in words (ERE-luciferase): lower potency
growth inhibition, result in words (MCF7:5C cells): loss of efficacy
growth inhibition, result in words (MCF7:WS8 cells): potent and effective

ERα degradation by ICW, result in words (ERα [1]): reduced efficacy
SMILES: Cc1cc(O)ccc1C(=O)c1sc2cc(O)ccc2c1Oc1ccc(OCCN2CC(CF)C2)cc1 [30h, (3-(4-(2-(3-(Fluoromethyl)azetidin-1-yl)ethoxy)phenoxy)-6-hydroxybenzo[b]thiophen-2-yl)(4-hydroxy-2-methylphenyl)-methanone]
antagonism of ERE-luciferase induction by E2, potency in words (ERE-luciferase): lower potency

ERα degradation by ICW, result in words (ERα [1]): reduced efficacy
SMILES: Cc1cc(F)cc(C)c1C(=O)c1sc2cc(O)ccc2c1Oc1ccc(OCCN2CC[C@H](CF)C2)cc1 [30n, (S)-(4-Fluoro-2,6-dimethylphenyl)(3-(4-(2-(3-(fluoromethyl)-pyrrolidin-1-yl)ethoxy)phenoxy)-6-hydroxybenzo[b]thiophen-2-yl)-methanone]

IC50 (MCF7:5C cells; 144 h, read-out: pIC50, inhibition of cell growth (converted)): 0.631 to 1.58 nM
IC50 (MCF7:WS8 cells; MCF7:WS8, 96 h, read-out: pIC50, inhibition of cell growth (converted)): 0.631 to 1.58 nM
concentration in the brain, in words ([2]; 30 min, s.c.): below the limit of quantification
SMILES: C[C@]12CC[C@@H]3c4ccc(O)cc4C[C@@H](CCCCCCCCC[S+]([O-])CCCC(F)(F)C(F)(F)F)[C@H]3[C@@H]1CC[C@@H]2O (stereo partly drawn) [compound 2, fulvestrant, reference compound]
inhibition of spheroid growth, in words (MCF7:TAM1 spheroids): greater efficacy

ERα degradation by ICW, result in words (ERα [1]): did not induce ER degradation
SMILES: Cc1ccccc1C(=O)c1sc2cc(O)ccc2c1Oc1ccc(OCCN2CCCCC2)cc1 [30o, (6-Hydroxy-3-(4-(2-(piperidin-1-yl)ethoxy)phenoxy)benzo[b]-thiophen-2-yl)(o-tolyl) Methanone]
growth inhibition, result in words (MCF7:5C cells): did not inhibit growth
